Columns and labels:
[1] = biological target: T1, Prostaglandin G/H synthase 1 (Ovis aries, UniProt P05979); experiment: Inhibition of ovine COX-1 using arachidonic acid as substrate preincubated with enzyme for 5 mins followed by substrate addition by colorimetric analysis
T1 sequence (P05979 whole entry): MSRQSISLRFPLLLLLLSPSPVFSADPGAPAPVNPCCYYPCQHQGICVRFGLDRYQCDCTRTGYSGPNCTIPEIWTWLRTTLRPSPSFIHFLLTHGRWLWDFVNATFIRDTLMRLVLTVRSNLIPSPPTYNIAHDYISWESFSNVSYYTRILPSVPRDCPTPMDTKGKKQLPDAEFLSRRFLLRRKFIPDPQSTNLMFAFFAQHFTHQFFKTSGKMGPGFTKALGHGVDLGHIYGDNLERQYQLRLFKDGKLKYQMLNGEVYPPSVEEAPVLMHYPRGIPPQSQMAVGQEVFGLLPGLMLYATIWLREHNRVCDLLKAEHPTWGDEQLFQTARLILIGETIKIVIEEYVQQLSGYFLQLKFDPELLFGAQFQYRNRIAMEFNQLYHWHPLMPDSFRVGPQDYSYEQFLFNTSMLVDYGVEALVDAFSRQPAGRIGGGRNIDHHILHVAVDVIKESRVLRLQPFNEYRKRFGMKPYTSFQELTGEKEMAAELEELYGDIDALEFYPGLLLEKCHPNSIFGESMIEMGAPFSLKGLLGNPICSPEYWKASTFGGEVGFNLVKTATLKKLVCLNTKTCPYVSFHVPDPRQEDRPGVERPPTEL

[2] = biological target: T2, Prostaglandin G/H synthase 2 (Homo sapiens, UniProt P35354); experiment: Inhibition of human recombinant COX-2 using arachidonic acid as substrate preincubated with enzyme for 5 mins followed by substrate addition by colorimetric analysis
T2 sequence (P35354 whole entry): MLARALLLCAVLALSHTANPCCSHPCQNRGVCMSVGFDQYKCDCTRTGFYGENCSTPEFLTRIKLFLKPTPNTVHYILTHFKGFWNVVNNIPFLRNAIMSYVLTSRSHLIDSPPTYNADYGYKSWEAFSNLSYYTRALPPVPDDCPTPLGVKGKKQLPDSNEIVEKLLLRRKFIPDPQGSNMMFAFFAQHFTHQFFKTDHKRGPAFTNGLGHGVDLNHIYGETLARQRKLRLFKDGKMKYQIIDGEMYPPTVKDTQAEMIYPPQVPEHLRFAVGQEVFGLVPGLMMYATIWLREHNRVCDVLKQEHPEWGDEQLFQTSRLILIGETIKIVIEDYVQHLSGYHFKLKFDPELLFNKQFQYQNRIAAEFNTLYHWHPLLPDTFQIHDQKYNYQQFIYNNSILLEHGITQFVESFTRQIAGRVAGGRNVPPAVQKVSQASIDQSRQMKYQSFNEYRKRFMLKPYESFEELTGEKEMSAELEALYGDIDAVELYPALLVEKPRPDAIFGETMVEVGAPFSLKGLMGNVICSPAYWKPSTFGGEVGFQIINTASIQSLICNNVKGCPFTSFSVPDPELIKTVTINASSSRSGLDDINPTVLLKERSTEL

[3] = Inhibition of soybean 15-LOX using arachidonic acid or linolenic acid as substrate in presence of hydrogen peroxide incubated for 5 mins by colorimetric analysis; set-up: species or system Glycine max
[4] = tested on: RAW264.7; experiment: Inhibition of LPS-induced NO production in mouse RAW264.7 cells preincubated for 2 hrs followed by LPS stimulation and measured after 20 hrs by DAF-FM based fluorescence analysis; assay type: functional, cell-based
[5] = tested on: RAW264.7; experiment: Antioxidant activity in mouse RAW264.7 cells assessed as inhibition of LPS-induced intracellular ROS production preincubated for 2 hrs followed by LPS stimulation and measured after 20 hrs by DCFH-DA staining based fluorescence analysis; assay type: functional, cell-based
[6] = tested on: RAW264.7; experiment: Inhibition of LPS-induced TNFalpha production in mouse RAW264.7 cells preincubated for 2 hrs followed by LPS stimulation and measured after 20 hrs by ELISA; assay type: functional, cell-based
[7] = tested on: RAW264.7; experiment: Inhibition of LPS-induced IL-6 production in mouse RAW264.7 cells preincubated for 2 hrs followed by LPS stimulation and measured after 20 hrs by ELISA; assay type: functional, cell-based
[8] = tested on: RAW264.7; experiment: Inhibition of LPS-induced 15(S)-HETE production in mouse RAW264.7 cells preincubated for 2 hrs followed by LPS stimulation and measured after 20 hrs by ELISA; assay type: functional, cell-based
[9] = biological target: T3, Prostaglandin G/H synthase 2 (Homo sapiens) (UniProt P35354); experiment: Potency index, ratio of diclofenac sodium IC50 to test compound IC50 for human recombinant COX-2 using arachidonic acid as substrate preincubated with enzyme for 5 mins followed by substrate addition by colorimetric analysis
T3 sequence (whole entry): T2 sequence (P35354 whole entry)

[10] = tested on: RAW264.7; experiment: Cytotoxicity against mouse RAW264.7 cells assessed as reduction in cell viability by MTS assay; assay type: cell-based
How it was run: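 RAW 264.7 macrophage viability at the tested concentrations measured by MTS assay.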

[11] = tested on: RAW264.7; experiment: Potency index, ratio of celecoxib IC50 to test compound IC50 for inhibition of LPS-induced IL-6 production in mouse RAW264.7 cells preincubated for 2 hrs followed by LPS stimulation and measured after 20 hrs by ELISA; assay type: functional; details: time 22 hrs
[12] = tested on: RAW264.7; experiment: Potency index, ratio of diclofenac sodium IC50 to test compound IC50 for inhibition of LPS-induced IL-6 production in mouse RAW264.7 cells preincubated for 2 hrs followed by LPS stimulation and measured after 20 hrs by ELISA; assay type: functional; details: time 22 hrs
[13] = Selectivity index, ratio of IC50 for ovine COX-1 to IC50 for human recombinant COX-2
How it was run: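 Enzyme kit assay with ovine COX-1 and human recombinant COX-2. IC50 determined from three replicates. Selectivity index taken as IC50(COX-1)/IC50(COX-2).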

[14] = tested on: RAW264.7; experiment: Potency index, ratio of celecoxib IC50 to test compound IC50 for inhibition of LPS-induced NO production in mouse RAW264.7 cells preincubated for 2 hrs followed by LPS stimulation and measured after 20 hrs by DAF-FM based fluorescence analysis; assay type: functional; details: time 22 hrs
[15] = tested on: RAW264.7; experiment: Potency index, ratio of diclofenac sodium IC50 to test compound IC50 for inhibition of LPS-induced NO production in mouse RAW264.7 cells preincubated for 2 hrs followed by LPS stimulation and measured after 20 hrs by DAF-FM based fluorescence analysis; assay type: functional; details: time 22 hrs
[16] = tested on: RAW264.7; experiment: Cytotoxicity against mouse RAW264.7 cells assessed as reduction in cell viability at 50 uM by MTS assay; assay type: cell-based; details: raw264.7, 50 µM

Compound: COc1ccc2cc(/C=N/n3c(=S)[nH]nc(Cc4cc(OC)c(OC)c(OC)c4)c3=O)c(O)nc2c1
- IC50 [1]: 9.7 µM
- IC50 [2]: 0.097 µM
- IC50 [3]: 2.18 µM
- IC50 [4]: > 50 µM
- IC50 [5]: 4.52 µM
- IC50 [6]: 2.61 µM
- IC50 [7]: 5.54 µM
- IC50 [8]: 18.6 µM
- Ratio IC50 [9]: 8.7
- Activity [10]: Non-Toxic
- Ratio IC50 [11]: 2
- Ratio IC50 [12]: 2.3

Compound: CC(C)Oc1ccc2nc(O)c(/C=N/n3c(=S)[nH]nc(Cc4ccccc4)c3=O)cc2c1
- IC50 [1]: 6.6 µM
- IC50 [2]: 0.32 µM
- Ratio IC50 [13]: 20.6
- IC50 [3]: 3.49 µM
- IC50 [4]: > 50 µM
- IC50 [5]: 1.91 µM
- IC50 [6]: 34.6 µM
- IC50 [7]: 12.9 µM
- IC50 [8]: 0.42 µM
- Ratio IC50 [9]: 2.6
- Activity [10]: Non-Toxic

Compound: COc1ccc2nc(O)c(/C=N/n3c(=S)[nH]nc(Cc4ccccc4)c3=O)cc2c1
- IC50 [1]: 10.5 µM
- IC50 [2]: 0.068 µM
- Ratio IC50 [13]: 154
- IC50 [3]: 1.97 µM
- IC50 [4]: 6.93 µM
- IC50 [5]: 3.95 µM
- IC50 [6]: > 50 µM
- IC50 [7]: 5.98 µM
- IC50 [8]: 3.91 µM
- Ratio IC50 [9]: 12.4
- Ratio IC50 [14]: 3
- Ratio IC50 [15]: 6
- Activity [10]: Non-Toxic
- Ratio IC50 [11]: 1.9
- Ratio IC50 [12]: 2.2

Compound: COc1cc(Cc2n[nH]c(=S)n(/N=C/c3cc4cc(C)ccc4nc3O)c2=O)cc(OC)c1OC
- IC50 [1]: 11.5 µM
- IC50 [2]: 0.065 µM
- Ratio IC50 [13]: 177
- IC50 [3]: 2.06 µM
- IC50 [4]: 6.34 µM
- IC50 [5]: 6.67 µM
- IC50 [8]: 8.86 µM
- Ratio IC50 [9]: 12.9
- Ratio IC50 [14]: 3
- Ratio IC50 [15]: 6
- Activity [10]: Non-Toxic

Compound: COc1ccc2cc(/C=N/n3c(=S)[nH]nc(Cc4ccccc4)c3=O)c(O)nc2c1
- IC50 [1]: 10.2 µM
- IC50 [2]: 0.073 µM
- Ratio IC50 [13]: 140
- IC50 [3]: 2.32 µM
- IC50 [4]: 16.1 µM
- IC50 [5]: 3.78 µM
- IC50 [6]: 8.41 µM
- IC50 [7]: 7.36 µM
- IC50 [8]: 3.6 µM
- Ratio IC50 [9]: 11.5
- Activity [10]: Non-Toxic
- Activity [16]: Toxic
- Ratio IC50 [11]: 1.5

Compound: Cc1ccc2nc(O)c(/C=N/n3c(=S)[nH]nc(Cc4cccs4)c3=O)cc2c1
- IC50 [1]: 9 µM
- IC50 [2]: 0.11 µM
- Ratio IC50 [13]: 81.8
- IC50 [3]: 2.38 µM
- IC50 [4]: 36.8 µM
- IC50 [5]: 10.9 µM
- IC50 [6]: 3.4 µM
- IC50 [7]: 11.8 µM
- IC50 [8]: 7.13 µM
- Ratio IC50 [9]: 7.6
- Activity [10]: Non-Toxic

Compound: COc1ccc2nc(O)c(/C=N/n3c(=S)[nH]nc(Cc4cc(OC)c(OC)c(OC)c4)c3=O)cc2c1
- IC50 [1]: 11.8 µM
- IC50 [2]: 0.06 µM
- Ratio IC50 [13]: 197
- IC50 [3]: 2.57 µM
- IC50 [4]: > 50 µM
- IC50 [5]: > 50 µM
- IC50 [6]: > 50 µM
- IC50 [7]: > 50 µM
- IC50 [8]: > 50 µM
- Ratio IC50 [9]: 14
- Activity [10]: Non-Toxic

Compound: COc1cc(Cc2n[nH]c(=S)n(/N=C/c3cc4cc(C)ccc4nc3O)c2=O)ccc1O
- IC50 [1]: 10.3 µM
- IC50 [2]: 0.085 µM
- Ratio IC50 [13]: 121
- IC50 [3]: 1.97 µM
- IC50 [4]: > 50 µM
- IC50 [5]: > 50 µM
- IC50 [6]: > 50 µM
- IC50 [7]: > 50 µM
- IC50 [8]: > 50 µM
- Activity [10]: Non-Toxic

Compound: O=c1c(Cc2ccccc2)n[nH]c(=S)n1/N=C/c1cc2ccccc2nc1O
- IC50 [1]: 11.3 µM
- IC50 [2]: 0.054 µM
- Ratio IC50 [13]: 209
- IC50 [3]: 2.12 µM
- IC50 [4]: > 50 µM
- IC50 [5]: > 50 µM
- IC50 [6]: > 50 µM
- IC50 [7]: > 50 µM
- IC50 [8]: > 50 µM
- Ratio IC50 [9]: 15.6
- Activity [10]: Non-Toxic

Compound: Cc1ccc2nc(O)c(/C=N/n3c(=S)[nH]nc(Cc4ccccc4)c3=O)cc2c1
- IC50 [1]: 5.9 µM
- IC50 [2]: 0.28 µM
- Ratio IC50 [13]: 21.1
- IC50 [3]: 2.66 µM
- IC50 [4]: 33.5 µM
- IC50 [5]: 7.31 µM
- IC50 [6]: 30.3 µM
- IC50 [7]: 13.5 µM
- IC50 [8]: 21.3 µM
- Ratio IC50 [9]: 3
- Activity [10]: Non-Toxic

Compound: O=c1c(Cc2cccs2)n[nH]c(=S)n1/N=C/c1cc2ccccc2nc1O
- IC50 [1]: 11.1 µM
- IC50 [2]: 0.079 µM
- Ratio IC50 [13]: 140
- IC50 [3]: 2.13 µM
- IC50 [4]: 9.37 µM
- IC50 [5]: > 50 µM
- IC50 [6]: > 50 µM
- IC50 [7]: > 50 µM
- IC50 [8]: > 50 µM
- Activity [10]: Non-Toxic

From ChEMBL document CHEMBL4819098, “Novel 1,2,4-triazine-quinoline hybrids: The privileged scaffolds as potent multi-target inhibitors of LPS-induced inflammatory response via dual COX-2 and 15-LOX inhibition” (Eur J Med Chem, 2021)
